In ChEMBL document CHEMBL4689842, “EUbOPEN Chemogenomics Library wave 1” (2021):

Test system: Fibroblast
Assay: Multiplex assay against human fibroblast
Format: toxicity, cell-based
Procedure, shortened: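 Cells were classed with CellPathfinder machine-learning gating, first as Hoechst high-intensity objects or normal cells, then (normal cells) as healthy, pyknosed or fragmented nuclei, and finally (pyknosed cells) as mitotic or apoptotic. Staining of live cells at seeding used Hoechst33342, BioTracker Green Microtubule Cytoskeleton Dye, MitoTracker Red and Annexin V Alexa Fluor 680, with imaging on a CQ1 microscope at 37°C and 5% CO2 after compound addition. Tubulin, mitochondrial-mass and membrane-permeability phenotypes are per cents of healthy-nucleus cells.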

[1] = 12 h, 1 µM, compound concentration 1 uM, replicate 1
[2] = 12 h, 1 µM, compound concentration 1 uM, replicate 2
[3] = 12 h, 10 µM, compound concentration 10 uM, replicate 1
[4] = 12 h, 10 µM, compound concentration 10 uM, replicate 2
[5] = 24 h, 1 µM, compound concentration 1 uM, replicate 1
[6] = 24 h, 1 µM, compound concentration 1 uM, replicate 2
[7] = 24 h, 10 µM, compound concentration 10 uM, replicate 1
[8] = 24 h, 10 µM, compound concentration 10 uM, replicate 2
[9] = 48 h, 1 µM, compound concentration 1 uM, replicate 1
[10] = 48 h, 1 µM, compound concentration 1 uM, replicate 2
[11] = 48 h, 10 µM, compound concentration 10 uM, replicate 1
[12] = 48 h, 10 µM, compound concentration 10 uM, replicate 2

COc1cccc([C@@H](C)NCCCc2ccccc2Cl)c1.Cl [TECALCET HYDROCHLORIDE]
Population Apoptotic (%) [1]: 55%
Population Fragmented Nuclei (%) [1]: 20%
Population Healthy Nuclei (%) [1]: 53%
Population Hoechst High Intensity Objects (%) [1]: 9%
Population Membrane Permeable-Phenotype (%) [1]: 22%
Population Mitochondria Different-Phenotype (%) [1]: 4%
Population Mitotic Cells (%) [1]: 44%
Population Normal (%) [1]: 90%
Population Pyknosed Nuclei (%) [1]: 25%
Population Tubulin-Different-Phenotype (%) [1]: 53%
Total Cell Count [1]: 222
Population Apoptotic (%) [2]: 16%
Population Fragmented Nuclei (%) [2]: 10%
Population Healthy Nuclei (%) [2]: 81%
Population Hoechst High Intensity Objects (%) [2]: 10%
Population Membrane Permeable-Phenotype (%) [2]: 6%
Population Mitochondria Different-Phenotype (%) [2]: 20%
Population Mitotic Cells (%) [2]: 83%
Population Normal (%) [2]: 89%
Population Pyknosed Nuclei (%) [2]: 8%
Population Tubulin-Different-Phenotype (%) [2]: 18%
Total Cell Count [2]: 70
Population Apoptotic (%) [3]: 62%
Population Fragmented Nuclei (%) [3]: 26%
Population Healthy Nuclei (%) [3]: 43%
Population Hoechst High Intensity Objects (%) [3]: 12%
Population Membrane Permeable-Phenotype (%) [3]: 11%
Population Mitochondria Different-Phenotype (%) [3]: 17%
Population Mitotic Cells (%) [3]: 37%
Population Normal (%) [3]: 87%
Population Pyknosed Nuclei (%) [3]: 29%
Population Tubulin-Different-Phenotype (%) [3]: 71%
Total Cell Count [3]: 183
Population Apoptotic (%) [4]: 41%
Population Fragmented Nuclei (%) [4]: 7%
Population Healthy Nuclei (%) [4]: 75%
Population Hoechst High Intensity Objects (%) [4]: 5%
Population Membrane Permeable-Phenotype (%) [4]: 18%
Population Mitochondria Different-Phenotype (%) [4]: 90%
Population Mitotic Cells (%) [4]: 58%
Population Normal (%) [4]: 94%
Population Pyknosed Nuclei (%) [4]: 17%
Population Tubulin-Different-Phenotype (%) [4]: 96%
Total Cell Count [4]: 83
Population Apoptotic (%) [5]: 56%
Population Fragmented Nuclei (%) [5]: 28%
Population Healthy Nuclei (%) [5]: 50%
Population Hoechst High Intensity Objects (%) [5]: 10%
Population Membrane Permeable-Phenotype (%) [5]: 26%
Population Mitochondria Different-Phenotype (%) [5]: 4%
Population Mitotic Cells (%) [5]: 43%
Population Normal (%) [5]: 89%
Population Pyknosed Nuclei (%) [5]: 21%
Population Tubulin-Different-Phenotype (%) [5]: 62%
Total Cell Count [5]: 217
Population Apoptotic (%) [6]: 77%
Population Fragmented Nuclei (%) [6]: 8%
Population Healthy Nuclei (%) [6]: 80%
Population Hoechst High Intensity Objects (%) [6]: 8%
Population Membrane Permeable-Phenotype (%) [6]: 6%
Population Mitochondria Different-Phenotype (%) [6]: 6%
Population Mitotic Cells (%) [6]: 22%
Population Normal (%) [6]: 91%
Population Pyknosed Nuclei (%) [6]: 10%
Population Tubulin-Different-Phenotype (%) [6]: 12%
Total Cell Count [6]: 95
Population Apoptotic (%) [7]: 61%
Population Fragmented Nuclei (%) [7]: 25%
Population Healthy Nuclei (%) [7]: 53%
Population Hoechst High Intensity Objects (%) [7]: 17%
Population Membrane Permeable-Phenotype (%) [7]: 13%
Population Mitochondria Different-Phenotype (%) [7]: 31%
Population Mitotic Cells (%) [7]: 38%
Population Normal (%) [7]: 82%
Population Pyknosed Nuclei (%) [7]: 21%
Population Tubulin-Different-Phenotype (%) [7]: 75%
Total Cell Count [7]: 178
Population Apoptotic (%) [8]: 35%
Population Fragmented Nuclei (%) [8]: 8%
Population Healthy Nuclei (%) [8]: 70%
Population Hoechst High Intensity Objects (%) [8]: 8%
Population Membrane Permeable-Phenotype (%) [8]: 24%
Population Mitochondria Different-Phenotype (%) [8]: 91%
Population Mitotic Cells (%) [8]: 64%
Population Normal (%) [8]: 91%
Population Pyknosed Nuclei (%) [8]: 20%
Population Tubulin-Different-Phenotype (%) [8]: 92%
Total Cell Count [8]: 97
Population Apoptotic (%) [9]: 54%
Population Fragmented Nuclei (%) [9]: 28%
Population Healthy Nuclei (%) [9]: 60%
Population Hoechst High Intensity Objects (%) [9]: 10%
Population Membrane Permeable-Phenotype (%) [9]: 19%
Population Mitochondria Different-Phenotype (%) [9]: 3%
Population Mitotic Cells (%) [9]: 45%
Population Normal (%) [9]: 89%
Population Pyknosed Nuclei (%) [9]: 10%
Population Tubulin-Different-Phenotype (%) [9]: 42%
Total Cell Count [9]: 229
Population Apoptotic (%) [10]: 0%
Population Healthy Nuclei (%) [10]: 70%
Population Hoechst High Intensity Objects (%) [10]: 13%
Population Membrane Permeable-Phenotype (%) [10]: 13%
Population Mitochondria Different-Phenotype (%) [10]: 4%
Population Mitotic Cells (%) [10]: 100%
Population Normal (%) [10]: 87%
Population Pyknosed Nuclei (%) [10]: 1%
Population Tubulin-Different-Phenotype (%) [10]: 40%
Total Cell Count [10]: 100
Population Apoptotic (%) [11]: 76%
Population Fragmented Nuclei (%) [11]: 46%
Population Healthy Nuclei (%) [11]: 45%
Population Hoechst High Intensity Objects (%) [11]: 21%
Population Membrane Permeable-Phenotype (%) [11]: 6%
Population Mitochondria Different-Phenotype (%) [11]: 16%
Population Mitotic Cells (%) [11]: 23%
Population Normal (%) [11]: 78%
Population Pyknosed Nuclei (%) [11]: 8%
Population Tubulin-Different-Phenotype (%) [11]: 60%
Total Cell Count [11]: 207
Population Apoptotic (%) [12]: 0%
Population Fragmented Nuclei (%) [12]: 56%
Population Healthy Nuclei (%) [12]: 43%
Population Hoechst High Intensity Objects (%) [12]: 15%
Population Membrane Permeable-Phenotype (%) [12]: 0%
Population Mitochondria Different-Phenotype (%) [12]: 12%
Population Mitotic Cells (%) [12]: 100%
Population Normal (%) [12]: 84%
Population Pyknosed Nuclei (%) [12]: 0%
Population Tubulin-Different-Phenotype (%) [12]: 76%
Total Cell Count [12]: 138

Cc1nc(Nc2n[nH]c3c2CN(C(=O)N[C@H](CN(C)C)c2ccccc2)C3(C)C)c2sccc2n1 [PF-03758309]
Population Apoptotic (%) [1]: 82%
Population Fragmented Nuclei (%) [1]: 33%
Population Healthy Nuclei (%) [1]: 48%
Population Hoechst High Intensity Objects (%) [1]: 13%
Population Membrane Permeable-Phenotype (%) [1]: 6%
Population Mitochondria Different-Phenotype (%) [1]: 2%
Population Mitotic Cells (%) [1]: 17%
Population Normal (%) [1]: 86%
Population Pyknosed Nuclei (%) [1]: 18%
Population Tubulin-Different-Phenotype (%) [1]: 2%
Total Cell Count [1]: 216
Population Apoptotic (%) [2]: 60%
Population Fragmented Nuclei (%) [2]: 54%
Population Healthy Nuclei (%) [2]: 37%
Population Hoechst High Intensity Objects (%) [2]: 28%
Population Membrane Permeable-Phenotype (%) [2]: 0%
Population Mitochondria Different-Phenotype (%) [2]: 13%
Population Mitotic Cells (%) [2]: 40%
Population Normal (%) [2]: 71%
Population Pyknosed Nuclei (%) [2]: 8%
Population Tubulin-Different-Phenotype (%) [2]: 13%
Total Cell Count [2]: 83
Population Apoptotic (%) [3]: 62%
Population Fragmented Nuclei (%) [3]: 35%
Population Healthy Nuclei (%) [3]: 51%
Population Hoechst High Intensity Objects (%) [3]: 11%
Population Membrane Permeable-Phenotype (%) [3]: 9%
Population Mitochondria Different-Phenotype (%) [3]: 10%
Population Mitotic Cells (%) [3]: 37%
Population Normal (%) [3]: 88%
Population Pyknosed Nuclei (%) [3]: 12%
Population Tubulin-Different-Phenotype (%) [3]: 32%
Total Cell Count [3]: 240
Population Apoptotic (%) [4]: 40%
Population Fragmented Nuclei (%) [4]: 57%
Population Healthy Nuclei (%) [4]: 25%
Population Hoechst High Intensity Objects (%) [4]: 39%
Population Membrane Permeable-Phenotype (%) [4]: 0%
Population Mitochondria Different-Phenotype (%) [4]: 20%
Population Mitotic Cells (%) [4]: 60%
Population Normal (%) [4]: 60%
Population Pyknosed Nuclei (%) [4]: 16%
Population Tubulin-Different-Phenotype (%) [4]: 33%
Total Cell Count [4]: 98
Population Apoptotic (%) [5]: 70%
Population Fragmented Nuclei (%) [5]: 25%
Population Healthy Nuclei (%) [5]: 53%
Population Hoechst High Intensity Objects (%) [5]: 16%
Population Membrane Permeable-Phenotype (%) [5]: 7%
Population Mitochondria Different-Phenotype (%) [5]: 8%
Population Mitotic Cells (%) [5]: 29%
Population Normal (%) [5]: 83%
Population Pyknosed Nuclei (%) [5]: 20%
Population Tubulin-Different-Phenotype (%) [5]: 7%
Total Cell Count [5]: 181
Population Apoptotic (%) [6]: 75%
Population Fragmented Nuclei (%) [6]: 59%
Population Healthy Nuclei (%) [6]: 33%
Population Hoechst High Intensity Objects (%) [6]: 28%
Population Membrane Permeable-Phenotype (%) [6]: 0%
Population Mitochondria Different-Phenotype (%) [6]: 10%
Population Mitotic Cells (%) [6]: 25%
Population Normal (%) [6]: 71%
Population Pyknosed Nuclei (%) [6]: 6%
Population Tubulin-Different-Phenotype (%) [6]: 0%
Total Cell Count [6]: 82
Population Apoptotic (%) [7]: 67%
Population Fragmented Nuclei (%) [7]: 30%
Population Healthy Nuclei (%) [7]: 54%
Population Hoechst High Intensity Objects (%) [7]: 20%
Population Membrane Permeable-Phenotype (%) [7]: 15%
Population Mitochondria Different-Phenotype (%) [7]: 6%
Population Mitotic Cells (%) [7]: 32%
Population Normal (%) [7]: 79%
Population Pyknosed Nuclei (%) [7]: 15%
Population Tubulin-Different-Phenotype (%) [7]: 40%
Total Cell Count [7]: 254
Population Apoptotic (%) [8]: 100%
Population Fragmented Nuclei (%) [8]: 48%
Population Healthy Nuclei (%) [8]: 45%
Population Hoechst High Intensity Objects (%) [8]: 34%
Population Membrane Permeable-Phenotype (%) [8]: 11%
Population Mitochondria Different-Phenotype (%) [8]: 22%
Population Mitotic Cells (%) [8]: 0%
Population Normal (%) [8]: 65%
Population Pyknosed Nuclei (%) [8]: 6%
Population Tubulin-Different-Phenotype (%) [8]: 44%
Total Cell Count [8]: 92
